Reference: ChEMBL document CHEMBL4689842, “EUbOPEN Chemogenomics Library wave 1” (2021)

Tested on: Fibroblast
Assay: Multiplex assay against human fibroblast
Type: toxicity, cell-based
How it was run: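 Hoechst33342, BioTracker Green Microtubule Cytoskeleton Dye, MitoTracker Red and Annexin V Alexa Fluor 680 were added to live cells at seeding, and imaging on a CQ1 microscope at 37°C and 5% CO2 followed compound addition. Gating by CellPathfinder machine learning separated cells into Hoechst high-intensity objects or normal cells, then normal cells into healthy, pyknosed or fragmented nuclei, then pyknosed cells into mitotic or apoptotic. Per cents of healthy-nucleus cells are reported for the tubulin, mitochondrial-mass and membrane-permeability phenotypes.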

[1] = 12 h, 1 µM, compound concentration 1 uM, replicate 1
[2] = 12 h, 1 µM, compound concentration 1 uM, replicate 2
[3] = 12 h, 10 µM, compound concentration 10 uM, replicate 1
[4] = 12 h, 10 µM, compound concentration 10 uM, replicate 2
[5] = 24 h, 1 µM, compound concentration 1 uM, replicate 1
[6] = 24 h, 1 µM, compound concentration 1 uM, replicate 2
[7] = 24 h, 10 µM, compound concentration 10 uM, replicate 1
[8] = 24 h, 10 µM, compound concentration 10 uM, replicate 2
[9] = 48 h, 1 µM, compound concentration 1 uM, replicate 1
[10] = 48 h, 1 µM, compound concentration 1 uM, replicate 2
[11] = 48 h, 10 µM, compound concentration 10 uM, replicate 1
[12] = 48 h, 10 µM, compound concentration 10 uM, replicate 2

SMILES: COC(=N)c1nc2ccc3ncnc(Nc4ccc(OC)cc4F)c3c2s1
- Population Apoptotic (%) [1]: 55%
- Population Fragmented Nuclei (%) [1]: 30%
- Population Healthy Nuclei (%) [1]: 60%
- Population Hoechst High Intensity Objects (%) [1]: 17%
- Population Membrane Permeable-Phenotype (%) [1]: 3%
- Population Mitochondria Different-Phenotype (%) [1]: 3%
- Population Mitotic Cells (%) [1]: 44%
- Population Normal (%) [1]: 82%
- Population Pyknosed Nuclei (%) [1]: 9%
- Population Tubulin-Different-Phenotype (%) [1]: 1%
- Total Cell Count [1]: 119
- Population Apoptotic (%) [2]: 28%
- Population Fragmented Nuclei (%) [2]: 50%
- Population Healthy Nuclei (%) [2]: 34%
- Population Hoechst High Intensity Objects (%) [2]: 33%
- Population Membrane Permeable-Phenotype (%) [2]: 6%
- Population Mitochondria Different-Phenotype (%) [2]: 6%
- Population Mitotic Cells (%) [2]: 71%
- Population Normal (%) [2]: 66%
- Population Pyknosed Nuclei (%) [2]: 15%
- Population Tubulin-Different-Phenotype (%) [2]: 6%
- Total Cell Count [2]: 69
- Population Apoptotic (%) [3]: 76%
- Population Fragmented Nuclei (%) [3]: 20%
- Population Healthy Nuclei (%) [3]: 60%
- Population Hoechst High Intensity Objects (%) [3]: 11%
- Population Membrane Permeable-Phenotype (%) [3]: 7%
- Population Mitochondria Different-Phenotype (%) [3]: 0%
- Population Mitotic Cells (%) [3]: 23%
- Population Normal (%) [3]: 88%
- Population Pyknosed Nuclei (%) [3]: 18%
- Population Tubulin-Different-Phenotype (%) [3]: 1%
- Total Cell Count [3]: 238
- Population Apoptotic (%) [4]: 100%
- Population Fragmented Nuclei (%) [4]: 57%
- Population Healthy Nuclei (%) [4]: 35%
- Population Hoechst High Intensity Objects (%) [4]: 30%
- Population Membrane Permeable-Phenotype (%) [4]: 5%
- Population Mitochondria Different-Phenotype (%) [4]: 5%
- Population Mitotic Cells (%) [4]: 0%
- Population Normal (%) [4]: 69%
- Population Pyknosed Nuclei (%) [4]: 7%
- Population Tubulin-Different-Phenotype (%) [4]: 5%
- Total Cell Count [4]: 82
- Population Apoptotic (%) [5]: 77%
- Population Fragmented Nuclei (%) [5]: 41%
- Population Healthy Nuclei (%) [5]: 50%
- Population Hoechst High Intensity Objects (%) [5]: 19%
- Population Membrane Permeable-Phenotype (%) [5]: 8%
- Population Mitochondria Different-Phenotype (%) [5]: 6%
- Population Mitotic Cells (%) [5]: 22%
- Population Normal (%) [5]: 80%
- Population Pyknosed Nuclei (%) [5]: 7%
- Population Tubulin-Different-Phenotype (%) [5]: 1%
- Total Cell Count [5]: 146
- Population Apoptotic (%) [6]: 42%
- Population Fragmented Nuclei (%) [6]: 44%
- Population Healthy Nuclei (%) [6]: 36%
- Population Hoechst High Intensity Objects (%) [6]: 30%
- Population Membrane Permeable-Phenotype (%) [6]: 7%
- Population Mitochondria Different-Phenotype (%) [6]: 7%
- Population Mitotic Cells (%) [6]: 57%
- Population Normal (%) [6]: 69%
- Population Pyknosed Nuclei (%) [6]: 18%
- Population Tubulin-Different-Phenotype (%) [6]: 14%
- Total Cell Count [6]: 55
- Population Apoptotic (%) [7]: 65%
- Population Fragmented Nuclei (%) [7]: 20%
- Population Healthy Nuclei (%) [7]: 62%
- Population Hoechst High Intensity Objects (%) [7]: 13%
- Population Membrane Permeable-Phenotype (%) [7]: 5%
- Population Mitochondria Different-Phenotype (%) [7]: 2%
- Population Mitotic Cells (%) [7]: 34%
- Population Normal (%) [7]: 86%
- Population Pyknosed Nuclei (%) [7]: 17%
- Population Tubulin-Different-Phenotype (%) [7]: 1%
- Total Cell Count [7]: 246
- Population Apoptotic (%) [8]: 50%
- Population Fragmented Nuclei (%) [8]: 54%
- Population Healthy Nuclei (%) [8]: 37%
- Population Hoechst High Intensity Objects (%) [8]: 30%
- Population Membrane Permeable-Phenotype (%) [8]: 10%
- Population Mitochondria Different-Phenotype (%) [8]: 5%
- Population Mitotic Cells (%) [8]: 50%
- Population Normal (%) [8]: 69%
- Population Pyknosed Nuclei (%) [8]: 7%
- Population Tubulin-Different-Phenotype (%) [8]: 10%
- Total Cell Count [8]: 73

SMILES: CCN1CCN(Cc2ccc(Nc3ncc(F)c(-c4cc(F)c5nc(C)n(C(C)C)c5c4)n3)nc2)CC1.CS(=O)(=O)O
- Population Apoptotic (%) [1]: 75%
- Population Fragmented Nuclei (%) [1]: 39%
- Population Healthy Nuclei (%) [1]: 40%
- Population Hoechst High Intensity Objects (%) [1]: 15%
- Population Membrane Permeable-Phenotype (%) [1]: 17%
- Population Mitochondria Different-Phenotype (%) [1]: 21%
- Population Mitotic Cells (%) [1]: 25%
- Population Normal (%) [1]: 84%
- Population Pyknosed Nuclei (%) [1]: 20%
- Population Tubulin-Different-Phenotype (%) [1]: 57%
- Total Cell Count [1]: 187
- Population Apoptotic (%) [2]: 40%
- Population Fragmented Nuclei (%) [2]: 17%
- Population Healthy Nuclei (%) [2]: 67%
- Population Hoechst High Intensity Objects (%) [2]: 6%
- Population Membrane Permeable-Phenotype (%) [2]: 8%
- Population Mitochondria Different-Phenotype (%) [2]: 91%
- Population Mitotic Cells (%) [2]: 60%
- Population Normal (%) [2]: 93%
- Population Pyknosed Nuclei (%) [2]: 14%
- Population Tubulin-Different-Phenotype (%) [2]: 97%
- Total Cell Count [2]: 73
- Population Apoptotic (%) [3]: 63%
- Population Fragmented Nuclei (%) [3]: 40%
- Population Healthy Nuclei (%) [3]: 13%
- Population Hoechst High Intensity Objects (%) [3]: 17%
- Population Membrane Permeable-Phenotype (%) [3]: 52%
- Population Mitochondria Different-Phenotype (%) [3]: 5%
- Population Mitotic Cells (%) [3]: 36%
- Population Normal (%) [3]: 82%
- Population Pyknosed Nuclei (%) [3]: 46%
- Population Tubulin-Different-Phenotype (%) [3]: 47%
- Total Cell Count [3]: 158
- Population Apoptotic (%) [4]: 83%
- Population Fragmented Nuclei (%) [4]: 32%
- Population Healthy Nuclei (%) [4]: 22%
- Population Hoechst High Intensity Objects (%) [4]: 9%
- Population Membrane Permeable-Phenotype (%) [4]: 88%
- Population Mitochondria Different-Phenotype (%) [4]: 94%
- Population Mitotic Cells (%) [4]: 16%
- Population Normal (%) [4]: 90%
- Population Pyknosed Nuclei (%) [4]: 45%
- Population Tubulin-Different-Phenotype (%) [4]: 100%
- Total Cell Count [4]: 88
- Population Apoptotic (%) [5]: 44%
- Population Fragmented Nuclei (%) [5]: 39%
- Population Healthy Nuclei (%) [5]: 45%
- Population Hoechst High Intensity Objects (%) [5]: 21%
- Population Membrane Permeable-Phenotype (%) [5]: 15%
- Population Mitochondria Different-Phenotype (%) [5]: 8%
- Population Mitotic Cells (%) [5]: 55%
- Population Normal (%) [5]: 78%
- Population Pyknosed Nuclei (%) [5]: 15%
- Population Tubulin-Different-Phenotype (%) [5]: 69%
- Total Cell Count [5]: 240
- Population Apoptotic (%) [6]: 58%
- Population Fragmented Nuclei (%) [6]: 20%
- Population Healthy Nuclei (%) [6]: 61%
- Population Hoechst High Intensity Objects (%) [6]: 10%
- Population Membrane Permeable-Phenotype (%) [6]: 21%
- Population Mitochondria Different-Phenotype (%) [6]: 85%
- Population Mitotic Cells (%) [6]: 41%
- Population Normal (%) [6]: 89%
- Population Pyknosed Nuclei (%) [6]: 17%
- Population Tubulin-Different-Phenotype (%) [6]: 87%
- Total Cell Count [6]: 75
- Population Apoptotic (%) [7]: 80%
- Population Fragmented Nuclei (%) [7]: 45%
- Population Healthy Nuclei (%) [7]: 16%
- Population Hoechst High Intensity Objects (%) [7]: 25%
- Population Membrane Permeable-Phenotype (%) [7]: 46%
- Population Mitochondria Different-Phenotype (%) [7]: 0%
- Population Mitotic Cells (%) [7]: 20%
- Population Normal (%) [7]: 74%
- Population Pyknosed Nuclei (%) [7]: 38%
- Population Tubulin-Different-Phenotype (%) [7]: 53%
- Total Cell Count [7]: 122
- Population Apoptotic (%) [8]: 97%
- Population Fragmented Nuclei (%) [8]: 27%
- Population Healthy Nuclei (%) [8]: 13%
- Population Hoechst High Intensity Objects (%) [8]: 20%
- Population Membrane Permeable-Phenotype (%) [8]: 100%
- Population Mitochondria Different-Phenotype (%) [8]: 87%
- Population Mitotic Cells (%) [8]: 2%
- Population Normal (%) [8]: 79%
- Population Pyknosed Nuclei (%) [8]: 59%
- Population Tubulin-Different-Phenotype (%) [8]: 100%
- Total Cell Count [8]: 74
- Population Apoptotic (%) [9]: 56%
- Population Fragmented Nuclei (%) [9]: 43%
- Population Healthy Nuclei (%) [9]: 41%
- Population Hoechst High Intensity Objects (%) [9]: 37%
- Population Membrane Permeable-Phenotype (%) [9]: 6%
- Population Mitochondria Different-Phenotype (%) [9]: 12%
- Population Mitotic Cells (%) [9]: 43%
- Population Normal (%) [9]: 62%
- Population Pyknosed Nuclei (%) [9]: 15%
- Population Tubulin-Different-Phenotype (%) [9]: 69%
- Total Cell Count [9]: 246
- Population Apoptotic (%) [10]: 75%
- Population Fragmented Nuclei (%) [10]: 53%
- Population Healthy Nuclei (%) [10]: 43%
- Population Hoechst High Intensity Objects (%) [10]: 16%
- Population Membrane Permeable-Phenotype (%) [10]: 10%
- Population Mitochondria Different-Phenotype (%) [10]: 5%
- Population Mitotic Cells (%) [10]: 25%
- Population Normal (%) [10]: 83%
- Population Pyknosed Nuclei (%) [10]: 2%
- Population Tubulin-Different-Phenotype (%) [10]: 61%
- Total Cell Count [10]: 199
- Population Apoptotic (%) [11]: 100%
- Population Fragmented Nuclei (%) [11]: 69%
- Population Healthy Nuclei (%) [11]: 20%
- Population Hoechst High Intensity Objects (%) [11]: 33%
- Population Membrane Permeable-Phenotype (%) [11]: 41%
- Population Mitochondria Different-Phenotype (%) [11]: 5%
- Population Mitotic Cells (%) [11]: 0%
- Population Normal (%) [11]: 66%
- Population Pyknosed Nuclei (%) [11]: 9%
- Population Tubulin-Different-Phenotype (%) [11]: 76%
- Total Cell Count [11]: 123
- Population Apoptotic (%) [12]: 77%
- Population Fragmented Nuclei (%) [12]: 35%
- Population Healthy Nuclei (%) [12]: 50%
- Population Hoechst High Intensity Objects (%) [12]: 53%
- Population Membrane Permeable-Phenotype (%) [12]: 23%
- Population Mitochondria Different-Phenotype (%) [12]: 38%
- Population Mitotic Cells (%) [12]: 22%
- Population Normal (%) [12]: 46%
- Population Pyknosed Nuclei (%) [12]: 13%
- Population Tubulin-Different-Phenotype (%) [12]: 52%
- Total Cell Count [12]: 145
